Experimental findings from ChEMBL document CHEMBL1156752, “Phosphinic tripeptides as dual angiotensin-converting enzyme C-domain and endothelin-converting enzyme-1 inhibitors” (J Med Chem, 2010) are described below.

One assay concerns the target Neprilysin (Homo sapiens, UniProt P08473). The experiment in a line: Inhibition of human somatic NEP. A digest of the protocol:
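Human NEP (0.5 nM) preincubated 45 min with inhibitor, then Mca-Arg-Pro-Pro-Gly-Phe-Ser-Pro-Dpa-OH (5 μM, Km 2 μM) added. Run at 25 °C, pH 6.8 Hepes/NaCl/ZnCl2/Brij-35 buffer. Fluorescence increase read at ex 320/em 405 nm under initial rates. […] Ki obtained.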

In assay [1] the target is T1, Angiotensin-converting enzyme (Homo sapiens, UniProt P12821). The experiment in a line: Inhibition of human somatic ACE C-terminal domain.
In assay [2] the target is T2, Endothelin-converting enzyme 1 (Homo sapiens, UniProt P42892).
T2 sequence (P42892 whole entry): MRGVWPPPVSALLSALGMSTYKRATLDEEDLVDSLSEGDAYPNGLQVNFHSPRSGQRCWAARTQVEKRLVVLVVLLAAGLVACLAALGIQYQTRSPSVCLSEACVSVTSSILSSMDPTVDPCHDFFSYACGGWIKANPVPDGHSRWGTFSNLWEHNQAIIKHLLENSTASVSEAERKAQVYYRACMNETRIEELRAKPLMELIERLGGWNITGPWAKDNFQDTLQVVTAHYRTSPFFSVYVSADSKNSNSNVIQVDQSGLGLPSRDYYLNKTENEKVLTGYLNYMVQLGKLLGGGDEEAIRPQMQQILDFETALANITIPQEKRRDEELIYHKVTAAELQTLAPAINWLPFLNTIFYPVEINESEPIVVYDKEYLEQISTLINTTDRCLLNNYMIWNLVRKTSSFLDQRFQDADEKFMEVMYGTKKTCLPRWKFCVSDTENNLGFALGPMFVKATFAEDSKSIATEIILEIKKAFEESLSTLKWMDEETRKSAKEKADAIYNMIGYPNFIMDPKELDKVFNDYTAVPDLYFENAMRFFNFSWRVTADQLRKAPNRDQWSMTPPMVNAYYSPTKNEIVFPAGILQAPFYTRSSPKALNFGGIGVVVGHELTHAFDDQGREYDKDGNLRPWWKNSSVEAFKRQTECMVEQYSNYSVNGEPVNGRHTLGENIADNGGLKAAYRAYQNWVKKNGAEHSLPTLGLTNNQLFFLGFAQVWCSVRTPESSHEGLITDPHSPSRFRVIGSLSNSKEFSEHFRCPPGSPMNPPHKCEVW
The experiment in a line: Inhibition of human somatic ECE1.

The next assay addresses Collagenase 3 (Homo sapiens, UniProt P45452). The experiment in a line: Inhibition of human MMP13.
The subject of assay [3] is Rattus norvegicus. The experiment in a line: Antihypertensive activity in spontaneously hypertensive rat assessed as mean arterial pressure at 3 mg/kg, iv. It is filed as functional, Artery. A digest of the protocol: (§1)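 Male SHR rats (250 g, 12 weeks old) anesthetized with Nesdonal (50 mg/kg ip), tracheotomized, body temperature kept at 37 °C. MAP recorded by femoral artery transducer. Inhibitor or vehicle ([…]) given as iv bolus through venous catheter after 20 min stabilization. MAP followed for 60 min, n = 6/dose.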

In assay [4] the target is T1, Angiotensin-converting enzyme. The experiment in a line: Inhibition of human somatic ACE in presence of 1:50 diluted SHR rat plasma. An outline of the steps:
(§2)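 ACE (1 nM final) and inhibitor at various concentrations incubated 45 min in this plasma. Reaction started with Mca-Ala-Ser-Asp-Lys-Dpa-OH (15 μM). Fluorescence monitored. Apparent Ki derived.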

Assay [5] has the same target. The experiment in a line: Inhibition of human somatic ACE in presence of 1:100 diluted SHR rat plasma. The class given is cell-free. An outline of the steps:
as §2

For assay [6] the target is unchanged. The experiment in a line: Inhibition of human somatic ACE in presence of 1:100 diluted SHR rat plasma complemented with 5 uM serum albumin. It is filed as cell-free. An outline of the steps: as §2
The subject of assay [7] is Rattus norvegicus. The experiment in a line: Antihypertensive activity in spontaneously hypertensive rat assessed as mean arterial pressure at 10 mg/kg, iv. It is filed as functional, Artery. A digest of the protocol:
as §1

The target in assay [8] is T1, Angiotensin-converting enzyme. The experiment in a line: Inhibition of human somatic ACE in presence of buffer.
The subject of assay [9] is Rattus norvegicus. The experiment in a line: Antihypertensive activity in spontaneously hypertensive rat assessed as mean arterial pressure at 30 mg/kg, iv. The class given is functional, Artery. A digest of the protocol: as §1
In assay [10] the target is T1, Angiotensin-converting enzyme. The experiment in a line: Inhibition of human somatic ACE N-terminal domain. A digest of the protocol:
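Human somatic ACE (0.5 nM) preincubated 45 min with inhibitor, then Mca-Ala-Ser-Asp-Lys-Dpa-OH substrate (8 μM) added. Continuous fluorescence read at ex 320/em 405 nm under initial-rate conditions. […] Ki calculated per domain.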

Some results are limits rather than exact numbers.

With `O=C(N[C@H]1CCS[C@H]2CCC[C@@H](C(=O)O)N2C1=O)[C@@H](S)Cc1ccccc1` [OMAPATRILAT], the Ki was found to be 0.009 µM on Neprilysin and 0.006 µM in [1].

With `O=C(N[C@@H](Cc1ccccc1)P(=O)(O)C[C@@H](Cc1cc(-c2ccccc2)no1)C(=O)N[C@@H](Cc1c[nH]c2ccccc12)C(=O)O)OCc1ccccc1`, the inhibitory constant (Ki) in [2] was determined as 0.026 µM; on Collagenase 3 it was 0.019 µM; at Neprilysin, 0.13 µM; in assay [1], 0.0014 µM.

Turning to `O=C(N[C@@H](Cc1ccccc1)P(=O)(O)CC(Cc1cc(-c2ccccc2)no1)C(=O)N[C@@H](Cc1c[nH]c2ccccc12)C(=O)O)OCc1ccccc1` (some centres undefined), the values for the Ki (in [2]; at Neprilysin; in assay [1]) were 0.014 µM, 0.26 µM and 0.016 µM, respectively.

In the case of `O=C(N[C@@H](Cc1ccccc1)P(=O)(O)C[C@H](Cc1cc(-c2ccccc2)no1)C(=O)N[C@@H](Cc1ccc(O)cc1)C(=O)O)OCc1ccccc1`, the Ki in assay [2] amounted to 0.014 µM; in assay [4], […]; in [5], […]; in [6], […]; at Collagenase 3, 4 µM; at Neprilysin, 6.7 µM. For the same compound, the results for the Activity with Rattus norvegicus [3] and in the assay with Rattus norvegicus [7] were 147 mmHg and 132 mmHg, respectively.

In the case of `O=C(N[C@@H](Cc1ccccc1)P(=O)(O)CC(CC1CC(c2ccccc2)=NO1)C(=O)N[C@@H](Cc1c[nH]c2ccccc12)C(=O)O)OCc1ccccc1` (some centres undefined), the Ki came to 0.91 µM in [2], 2.5 µM at Neprilysin and 0.013 µM in [1].

In the case of `O=C(N[C@@H](Cc1ccccc1)P(=O)(O)CC(Cc1ccccc1)C(=O)N[C@@H](Cc1c[nH]c2ccccc12)C(=O)O)OCc1ccccc1` (some centres undefined), the Ki turned out to be 0.0012 µM in assay [2] and 0.0014 µM on Neprilysin.

Compound `O=C(N[C@@H](Cc1ccccc1)P(=O)(O)C[C@@H](Cc1cc(-c2ccccc2)no1)C(=O)N[C@@H](Cc1ccc(O)cc1)C(=O)O)OCc1ccccc1` came in with a Ki at Collagenase 3 of 0.024 µM.

Regarding `C[C@H](NC(=O)C(CC1CC(c2ccccc2)=NO1)CP(=O)(O)[C@H](Cc1ccccc1)NC(=O)OCc1ccccc1)C(=O)O` (some centres undefined), the inhibition constant (Ki) in assay [2] was 2.1 µM; at Neprilysin, 0.085 µM; in [1], 0.005 µM.

As for `O=C(N[C@@H](Cc1ccccc1)P(=O)(O)C[C@H](Cc1cc(-c2ccccc2)no1)C(=O)N[C@@H](Cc1c[nH]c2ccccc12)C(=O)O)OCc1ccccc1`, the inhibition constant Ki turned out to be 0.008 µM in assay [2]; 1.52 µM in assay [4]; 0.5 µM in assay [5]; 1.51 µM in assay [6]; 0.036 µM in [8]; 1.2 µM on Collagenase 3. Moreover, the figures for the Ki (at Neprilysin; in assay [1]) were 1.85 µM and 0.036 µM, respectively. In addition, the Activity is on record as 148 mmHg with Rattus norvegicus [7] and 96 mmHg with Rattus norvegicus [9].

With `O=C(N[C@@H](Cc1ccccc1)P(=O)(O)CC(CC1CC(c2ccc(-c3ccccc3)cc2)=NO1)C(=O)N[C@@H](Cc1c[nH]c2ccccc12)C(=O)O)OCc1ccccc1` (some centres undefined), the Ki in assay [2] is over 10 µM; on Neprilysin, over 10 µM; in assay [1], 0.025 µM.

As for `O=C(N[C@@H](Cc1ccccc1)P(=O)(O)C[C@@H](Cc1cc(-c2ccccc2)no1)C(=O)N[C@@H](Cc1ccccc1)C(=O)O)OCc1ccccc1`, the inhibition constant Ki worked out at 0.24 µM in assay [2], 0.03 µM on Collagenase 3, 0.068 µM at Neprilysin and 0.0004 µM in [1].

On to `O=C(N[C@@H](Cc1ccccc1)P(=O)(O)CC(CC1CC(c2ccc(C(F)(F)F)cc2)=NO1)C(=O)N[C@@H](Cc1c[nH]c2ccccc12)C(=O)O)OCc1ccccc1` (some centres undefined), for which the Ki was over 5 µM in [2], over 5 µM on Neprilysin and 0.02 µM in assay [1].

As to `CS(=O)(=O)N[C@@H](CCCCN)C(=O)N[C@@H](Cc1ccccc1)P(=O)(O)CC1(C(=O)N[C@@H](Cc2c[nH]c3ccccc23)C(=O)O)CCCC1`, the IC50 against Neprilysin is 0.09 µM; in assay [1] it was 0.0025 µM.

`O=C(O)[C@H](Cc1ccc2c(c1)oc1ccccc12)NCP(=O)(O)O` gave an IC50 at Neprilysin of 2.3 µM.

For the compound `O=C(N[C@@H](Cc1ccccc1)P(=O)(O)C1CCC[C@H]1C(=O)N[C@@H](Cc1c[nH]c2ccccc12)C(=O)O)OCc1ccccc1` (single isomer, unassigned), the Ki was over 50 µM in [2], 2.5 µM in [10], over 50 µM at Neprilysin and 0.003 µM in assay [1].

For `O=C(N[C@@H](Cc1ccccc1)P(=O)(O)CC(Cc1cc(-c2ccccc2)no1)C(=O)N[C@@H](Cc1ccccc1)C(=O)O)OCc1ccccc1` (single isomer, unassigned), the inhibition constant Ki in [2] is 0.0077 µM; in assay [4], 0.34 µM; in [5], 0.032 µM; in assay [6], 0.11 µM; in assay [8], 0.0038 µM; at Collagenase 3 it was over 10 µM. For the same compound, the Ki on Neprilysin was over 10 µM; in assay [1] it was 0.0038 µM.

Consider `O=C(N[C@@H](Cc1ccccc1)P(=O)(O)CC(Cc1ccc(-c2ccccc2)cc1)C(=O)N[C@@H](Cc1c[nH]c2ccccc12)C(=O)O)OCc1ccccc1` (some centres undefined), for which the Ki was over 10 µM in assay [2], 0.052 µM at Neprilysin and 0.012 µM in assay [1].
